Activity calls are given as the source filed them.
Tests used:
[1] = Binding affinity to MLXBIR3SG domain by fluorescence polarization competitive assay
[2] = target: E3 ubiquitin-protein ligase XIAP (Homo sapiens, UniProt P98170); test: Binding affinity to XIAP-BIR3 domain by fluorescence polarization competitive assay
[3] = tested on: HMEC; test: Cytotoxicity against HMEC cells assessed as cell viability after 3 to 4 days; settings: Homo sapiens
[4] = tested on: HMEC; test: Induction of apoptosis in HMEC cells assessed as caspase 3/7 activation after 3 to 24 hrs; settings: Homo sapiens
[5] = Half life in mouse at 25 mg/kg, po; assay type: ADME, organism-based; design: dose 25 mg/kg, route oral; settings: in vivo
[6] = tested on: BT-549; test: Induction of apoptosis in human BT549 cells assessed as caspase 3/7 activation after 3 to 24 hrs
[7] = tested on: MDA-MB-231; test: Cytotoxicity against human MDA-MB-231 cells assessed as cell viability after 3 to 4 days
[8] = Cmax in mouse at 25 mg/kg, po; assay type: ADME, organism-based; design: dose 25 mg/kg, route oral; settings: in vivo
[9] = tested on: MDA-MB-231; test: Induction of apoptosis in human MDA-MB-231 cells assessed as caspase 3/7 activation after 3 to 24 hrs
[10] = AUC in mouse at 25 mg/kg, po; assay type: ADME, organism-based; design: dose 25 mg/kg, route oral; settings: plasma
[11] = tested on: MDA-MB-231; test: Induction of cIAP1 degradation in human MDA-MB-231 cells after 1 hr by Western blot; assay type: functional, cell-based
In short: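 MDA-MB-231 cells treated 1 h with a range of compound concentrations. Western blot probed with goat anti-c-IAP1, with mouse monoclonal anti-β-tubulin as loading control.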

[12] = tested on: Mus musculus; test: Toxicity in mouse bearing human MDA-MB-231 cells assessed as change in body weight at 50 mg/kg/day, po; assay type: organism-based; design: route oral; settings: in vivo
In short: (§1)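 Female 8-week-old C.B-17 SCID.bg mice inoculated subcutaneously in the upper right flank with 1 × 10⁷ GFP-expressing MDA-MB-231-X1.1 cells. Once-daily oral gavage of vehicle or compound at 50 (mg/kg)/day began at tumors of ~200 mm³ (~1.5 weeks after inoculation), n = 14 per group. Caliper tumor volume V = 0.5ab². Progression defined as a 6-fold volume increase from day 0; body weight monitored.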

[13] = tested on: MDA-MB-231; test: Antitumor activity against human MDA-MB-231 cells xenografted in mouse assessed as increase in median time for tumor progression at 50 mg/kg/day, po; assay type: functional, organism-based; in short: as §1

E3 ubiquitin-protein ligase XIAP, sequence (P98170 whole entry, the tested form may be a part): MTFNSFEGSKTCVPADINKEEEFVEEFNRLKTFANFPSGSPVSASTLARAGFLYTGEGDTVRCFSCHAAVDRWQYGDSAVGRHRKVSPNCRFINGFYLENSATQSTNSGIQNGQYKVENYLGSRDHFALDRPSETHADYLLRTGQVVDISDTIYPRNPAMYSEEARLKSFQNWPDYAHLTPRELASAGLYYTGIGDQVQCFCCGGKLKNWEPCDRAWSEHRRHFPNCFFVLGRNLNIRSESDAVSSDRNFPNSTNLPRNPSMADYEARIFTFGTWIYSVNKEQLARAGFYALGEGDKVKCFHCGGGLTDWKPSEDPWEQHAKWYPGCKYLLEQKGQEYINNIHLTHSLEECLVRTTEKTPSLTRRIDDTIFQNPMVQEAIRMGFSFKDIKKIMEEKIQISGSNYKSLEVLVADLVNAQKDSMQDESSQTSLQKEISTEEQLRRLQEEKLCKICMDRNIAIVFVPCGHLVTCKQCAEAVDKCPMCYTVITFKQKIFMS

| SMILES | Ki [1] | Ki [2] | EC50 [3] | EC50 [4] | EC50 [6] | EC50 [7] | EC50 [9] | further results |
| --- | --- | --- | --- | --- | --- | --- | --- | --- |
| CN[C@@H](C)C(=O)N[C@H](C(=O)N1CC[C@H]2CC[C@H](NC(=O)c3csc4ccccc34)[C@H]21)C(C)(C)C | 110 nM | 160 nM | – | – | – | – | – | – |
| CN[C@@H](C)C(=O)N[C@H](C(=O)N1CC[C@H]2CC[C@H](NC(=O)c3coc4ccccc34)[C@H]21)C(C)(C)C | 440 nM | 640 nM | – | – | – | – | – | – |
| CN[C@@H](C)C(=O)N[C@H](C(=O)N1CCC[C@H]1CNC(=O)C(c1ccccc1)c1ccccc1)C(C)(C)C | 290 nM | 3000 nM | – | – | – | – | – | – |
| CN[C@@H](C)C(=O)N[C@H](C(=O)N1CCC[C@H]1CNC(=O)c1cccc2ccccc12)C(C)(C)C | 780 nM | 1600 nM | – | – | – | – | – | – |
| CN[C@@H](C)C(=O)N[C@H](C(=O)N1CC[C@H]2CC[C@H](NC(=O)C3COc4ccccc43)[C@H]21)C(C)(C)C (some centres undefined) | 1500 nM | 1300 nM | – | – | – | – | – | – |
| CN[C@@H](C)C(=O)N[C@H](C(=O)N1CC[C@H]2CC[C@H](NC(=O)c3c(OC)ccc4ccccc34)[C@H]21)C(C)(C)C | 110 nM | 110 nM | – | – | – | – | – | – |
| CN[C@@H](C)C(=O)N[C@H](C(=O)N1CC[C@H]2CC[C@H](NC(=O)C(c3ccccc3)c3ccccc3)[C@H]21)C(C)(C)C | – | – | > 10000 nM | > 10000 nM | 1810 nM | 9640 nM | 3590 nM | half-life [5]: 1.5 h; Cmax [8]: 5 µM; AUC [10]: 16 µM·h |
| CN[C@@H](C)C(=O)N[C@H](C(=O)N1CC[C@H]2CC[C@H](NC(=O)N3CCc4ccccc43)[C@H]21)C(C)(C)C | 1900 nM | 1500 nM | – | – | – | – | – | – |
| CN[C@@H](C)C(=O)N[C@H](C(=O)N1CC[C@H]2CC[C@H](NC(=O)c3ccc4ccccc4c3)[C@H]21)C(C)(C)C | – | – | > 10000 nM | > 10000 nM | 190 nM | 3290 nM | 1320 nM | – |
| CN[C@@H](C)C(=O)N[C@H](C(=O)N1CC[C@H]2CC[C@H](NC(=O)c3ccc(C)c4ccccc34)[C@H]21)C(C)(C)C | 63 nM | 190 nM | > 10000 nM | > 10000 nM | 1450 nM | 3120 nM | 1580 nM | – |
| CN[C@@H](C)C(=O)N[C@H](C(=O)N1CC[C@H]2CC[C@H](NC(=O)c3cccc4ccccc34)[C@H]21)C(C)(C)C | – | – | > 10000 nM | > 10000 nM | 470 nM | 980 nM | 490 nM | Activity [11]: Active; Activity [12]: Non-toxic; half-life [5]: 1.3 h; Cmax [8]: 3.6 µM; AUC [10]: 5 µM·h; Activity [13]: Active |
| CN[C@@H](C)C(=O)N[C@H](C(=O)N1CC[C@H]2CC[C@H](NC(=O)c3ccc4c(c3)OCO4)[C@H]21)C(C)(C)C | 1300 nM | 1800 nM | – | – | – | – | – | – |
| CN[C@@H](C)C(=O)N[C@H](C(=O)N1CC[C@H]2CC[C@H](NC(=O)c3ccc4[nH]nnc4c3)[C@H]21)C(C)(C)C | 260 nM | 1500 nM | – | – | – | – | – | – |
| CN[C@@H](C)C(=O)N[C@H](C(=O)N1CC[C@H]2CC[C@H](NC(=O)c3ccc(F)c4ccccc34)[C@H]21)C(C)(C)C | – | – | > 10000 nM | > 10000 nM | 4070 nM | 10200 nM | 4450 nM | – |

Source: ChEMBL document CHEMBL1152772, “Orally bioavailable antagonists of inhibitor of apoptosis proteins based on an azabicyclooctane scaffold” (J Med Chem, 2009)
